In PMC5338039 (Biochemistry, 2017):
“Also recorded” adds a separate entry of the source.

Legend:
Assay type in all cases: cell-based
GPR55 H(170)F = GPR55 H(170)F (Homo sapiens, UniProt Q9Y2T6, H170F); test: SRE luciferase assay, H; conditions: H(170)F
Method in brief: (§1)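 HA-tagged human GPR55 (WT or sequence-confirmed site-directed mutant, pcDNA3) co-transfected by lipofection with pGL4.33 luc2P/SRE reporter into HEK293 cells; 60,000 cells/well, switched to 1% FBS/DMEM after 5 h, overnight. Agonist test compounds (10 mM DMSO stocks) added for 5 h in serum-free DMEM, 37°C. Cells lysed 10 min at room temperature, luciferin injected, luminescence read immediately (RLU). EC50 from sigmoidal nonlinear regression.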

GPR55 C(10)A = GPR55 C(10)A (Homo sapiens, UniProt Q9Y2T6, C10A); test: SRE luciferase assay, C; conditions: C(10)A
Chain of GPR55 C(10)A (Q9Y2T6 whole entry C10A): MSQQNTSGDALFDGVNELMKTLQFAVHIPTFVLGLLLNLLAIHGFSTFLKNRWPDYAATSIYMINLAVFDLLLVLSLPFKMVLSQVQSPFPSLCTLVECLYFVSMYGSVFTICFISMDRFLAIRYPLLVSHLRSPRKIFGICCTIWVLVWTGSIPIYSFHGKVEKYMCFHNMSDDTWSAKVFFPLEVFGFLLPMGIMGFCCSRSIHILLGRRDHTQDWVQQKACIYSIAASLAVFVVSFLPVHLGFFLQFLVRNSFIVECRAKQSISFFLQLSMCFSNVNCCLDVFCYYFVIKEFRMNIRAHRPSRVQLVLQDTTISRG
Method in brief: as §1

GPR55 K2.60A = GPR55 K2.60A (Homo sapiens, UniProt Q9Y2T6, K80A); test: SRE luciferase assay, K2.60A mutant
Chain of GPR55 K2.60A (Q9Y2T6 whole entry K80A): as the sequence (Q9Y2T6 whole entry C10A) above, with A10C, K80A counted along it
Method in brief: as §1

GPR55 F6.55L = GPR55 F6.55L (Homo sapiens, UniProt Q9Y2T6, F246L); test: SRE luciferase assay, F6.55L mutant; conditions: F6.55L
Chain of GPR55 F6.55L (Q9Y2T6 whole entry F246L): as the sequence (Q9Y2T6 whole entry C10A) above, with A10C, F246L counted along it
Method in brief: as §1

GPR55 Q7.36N = GPR55 Q7.36N (Homo sapiens, UniProt Q9Y2T6, Q271N); test: SRE luciferase assay, Q7.36N mutant; conditions: Q7.36N
Chain of GPR55 Q7.36N (Q9Y2T6 whole entry Q271N): as the sequence (Q9Y2T6 whole entry C10A) above, with A10C, Q271N counted along it
Method in brief: as §1

GPR55 E3.29L = GPR55 E3.29L (Homo sapiens, UniProt Q9Y2T6, E98L); test: SRE luciferase assay, E3.29L mutant; conditions: E3.29L
Chain of GPR55 E3.29L (Q9Y2T6 whole entry E98L): as the sequence (Q9Y2T6 whole entry C10A) above, with A10C, E98L counted along it
Method in brief: as §1

GPR55 F6.55A = GPR55 F6.55A (Homo sapiens, UniProt Q9Y2T6, F246A); test: SRE luciferase assay, F6.55A mutant; conditions: F6.55A
Chain of GPR55 F6.55A (Q9Y2T6 whole entry F246A): as the sequence (Q9Y2T6 whole entry C10A) above, with A10C, F246A counted along it
Method in brief: as §1

GPR55 M3.36A = GPR55 M3.36A (Homo sapiens, UniProt Q9Y2T6, M105A); test: SRE luciferase assay, M3.36A mutant; conditions: M3.36A
Chain of GPR55 M3.36A (Q9Y2T6 whole entry M105A): as the sequence (Q9Y2T6 whole entry C10A) above, with A10C, M105A counted along it
Method in brief: as §1

GPR55 Y3.32F = GPR55 Y3.32F (Homo sapiens, UniProt Q9Y2T6, Y101F); test: SRE luciferase assay, Y3.32F mutant; conditions: Y3.32F
Chain of GPR55 Y3.32F (Q9Y2T6 whole entry Y101F): as the sequence (Q9Y2T6 whole entry C10A) above, with A10C, Y101F counted along it
Method in brief: as §1

GPR55 C(260)A = GPR55 C(260)A (Homo sapiens, UniProt Q9Y2T6, C260A); test: SRE luciferase assay, C; conditions: C(260)A
Chain of GPR55 C(260)A (Q9Y2T6 whole entry C260A): as the sequence (Q9Y2T6 whole entry C10A) above, with A10C, C260A counted along it
Method in brief: as §1

GPR55 Q7.36A = GPR55 Q7.36A (Homo sapiens, UniProt Q9Y2T6, Q271A); test: SRE luciferase assay, Q7.36A mutant; conditions: Q7.36A
Chain of GPR55 Q7.36A (Q9Y2T6 whole entry Q271A): as the sequence (Q9Y2T6 whole entry C10A) above, with A10C, Q271A counted along it
Method in brief: as §1

GPR55 F6.48A = GPR55 F6.48A (Homo sapiens, UniProt Q9Y2T6, F239A); test: SRE luciferase assay, F6.48A mutant; conditions: F6.48A
Chain of GPR55 F6.48A (Q9Y2T6 whole entry F239A): as the sequence (Q9Y2T6 whole entry C10A) above, with A10C, F239A counted along it
Method in brief: as §1

GPR55 Y3.32L = GPR55 Y3.32L (Homo sapiens, UniProt Q9Y2T6, Y101L); test: SRE luciferase assay, Y3.32L mutant; conditions: Y3.32L
Chain of GPR55 Y3.32L (Q9Y2T6 whole entry Y101L): as the sequence (Q9Y2T6 whole entry C10A) above, with A10C, Y101L counted along it
Method in brief: as §1

GPR55 E3.29A = GPR55 E3.29A (Homo sapiens, UniProt Q9Y2T6, E98A); test: SRE luciferase assay, E3.29A mutant; conditions: E3.29A
Chain of GPR55 E3.29A (Q9Y2T6 whole entry E98A): as the sequence (Q9Y2T6 whole entry C10A) above, with A10C, E98A counted along it
Method in brief: as §1

GPR55 Q6.58M = GPR55 Q6.58M (Homo sapiens, UniProt Q9Y2T6, Q249M); test: SRE luciferase assay, Q6.58M mutant; conditions: Q6.58M
Chain of GPR55 Q6.58M (Q9Y2T6 whole entry Q249M): as the sequence (Q9Y2T6 whole entry C10A) above, with A10C, Q249M counted along it
Method in brief: as §1

Chain of GPR55 H(170)F (Q9Y2T6 whole entry H170F): as the sequence (Q9Y2T6 whole entry C10A) above, with A10C, H170F counted along it

SRE response compared with WT (in words) (GPR55 C(10)A): right shifted curves
SRE response compared with WT (in words) (GPR55 F6.55L): little to no effect
SRE response compared with WT (in words) (GPR55 Q7.36N): little to no effect
SRE response compared with WT (in words) (GPR55 F6.55A): little to no effect
SRE response compared with WT (in words) (GPR55 C(260)A): right shifted curves
SRE response compared with WT (in words) (GPR55 Q7.36A): little to no effect
Substance: l-α-lysophosphatidylinositol [LPI]
SRE response compared with WT (in words) (GPR55 H(170)F): right shifted curves; also recorded: reduced signaling
SRE response compared with WT (in words) (GPR55 K2.60A): did not show any LPI-induced responses; also recorded: loss of function
SRE response compared with WT (in words) (GPR55 E3.29L): slight response at high concentrations of LPI
SRE response compared with WT (in words) (GPR55 M3.36A): right shifted curves; also recorded: reduces LPI's ability to signal
SRE response compared with WT (in words) (GPR55 Y3.32F): right shifted curves; also recorded: reduced signaling
SRE response compared with WT (in words) (GPR55 F6.48A): right shifted curves; also recorded: reduces LPI's ability to signal
SRE response compared with WT (in words) (GPR55 Y3.32L): right shifted curves; also recorded: reduced signaling
SRE response compared with WT (in words) (GPR55 E3.29A): slight response at high concentrations of LPI; also recorded: loss of function
SRE response compared with WT (in words) (GPR55 Q6.58M): little to no effect; also recorded: essentially no effect
